Measurements published in ChEMBL document CHEMBL1781938, “New 3-, 8-disubstituted pyrazolo[5,1-c][1,2,4]benzotriazines useful for studying the interaction with the HBp-3 area (hydrogen bond point area) in the benzodiazepine site on the γ-aminobutyric acid type A (GABAA) receptor” (Bioorg Med Chem, 2011).

Columns and labels:
[1] = Displacement of [3H]Ro151788 from bovine GABA-A receptor; design: species or system Bos taurus
Summary of the method: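 Competition binding against [3H]flumazenil (Ro 15-1788) at the benzodiazepine site, using bovine cerebral cortex membranes diluted in 50 mM Tris–citrate pH 7.4. Protein was measured by the Lowry method. Each compound was run at six or more concentrations. Ki was derived only for compounds giving more than 80% inhibition of specific binding at 10 µM.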

Bos taurus = species on record: Bos taurus; assay: Displacement of [3H]Ro151788 from bovine GABA-A receptor at 10 uM
Summary of the method: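 Bovine cerebral cortex membranes diluted in 50 mM Tris–citrate buffer pH 7.4, with protein measured by Lowry. Specific binding of [3H]flumazenil (Ro 15-1788) was read as percent inhibition with test compound at a fixed 10 µM. Compounds inhibiting by more than 80% went on to Ki determination.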

SMILES	Ki [1]	Activity (Bos taurus)
[O-][n+]1nc2c(I)cnn2c2cc(-c3ccsc3)ccc21	56 nM	> 80%
O=C(c1ccco1)c1cnn2c1n[n+]([O-])c1ccc(-c3ccco3)cc12	857 nM	> 80%
[O-][n+]1nc2c(-c3ccc[nH]3)cnn2c2cc(-c3ccsc3)ccc21	48.3 nM	> 80%
[O-][n+]1nc2c(I)cnn2c2cc(-c3ccco3)ccc21	190 nM	> 80%
[O-][n+]1nc2c(-c3ccsc3)cnn2c2cc(-c3ccccc3)ccc21	642 nM	> 80%
COC(=O)c1cnn2c1n[n+]([O-])c1ccc(-c3ccc[nH]3)cc12	14.9 nM	> 80%
COc1ccc(-c2ccc3c(c2)n2ncc(C(=O)OCc4cccs4)c2n[n+]3[O-])cc1	29.4 nM	> 80%
COc1ccc(-c2ccc3c(c2)n2ncc(C(=O)c4ccco4)c2n[n+]3[O-])cc1	239 nM	> 80%
O=C(c1ccco1)c1cnn2c1n[n+]([O-])c1ccc(-c3ccc[nH]3)cc12	63 nM	> 80%
[O-][n+]1nc2c(I)cnn2c2cc(-c3ccncc3)ccc21	2380 nM	> 80%
[O-][n+]1nc2c(-c3ccsc3)cnn2c2cc(-c3ccsc3)ccc21	357 nM	> 80%
O=C(OCc1cccs1)c1cnn2c1n[n+]([O-])c1ccc(-c3ccco3)cc12	54.8 nM	> 80%

More lines, now with the values ahead:

Ki [1]	Activity (Bos taurus)	SMILES
395 nM	> 80%	CC(C)(C)OC(=O)n1cccc1-c1ccc2c(c1)n1ncc(C(=O)OCc3cccs3)c1n[n+]2[O-]
2480 nM	> 80%	[O-][n+]1nc2c(I)cnn2c2cc(-c3ccccc3O)ccc21
305 nM	> 80%	COc1ccccc1-c1ccc2c(c1)n1ncc(I)c1n[n+]2[O-]
209 nM	> 80%	[O-][n+]1nc2c(-c3ccsc3)cnn2c2cc(-c3ccco3)ccc21
370 nM	> 80%	[O-][n+]1nc2c(-c3ccsc3)cnn2c2cc(-c3cccs3)ccc21
241 nM	> 80%	COc1ccc(-c2ccc3c(c2)n2ncc(I)c2n[n+]3[O-])cc1
817 nM	> 80%	COc1ccc(-c2ccc3c(c2)n2ncc(-c4ccsc4)c2n[n+]3[O-])cc1
19.4 nM	> 80%	[O-][n+]1nc2c(-c3ccsc3)cnn2c2cc(-c3ccc[nH]3)ccc21
202 nM	> 80%	[O-][n+]1nc2c(I)cnn2c2cc(-c3cccs3)ccc21
25 nM	> 80%	[O-][n+]1nc2c(I)cnn2c2cc(-c3ccc[nH]3)ccc21
26.9 nM	> 80%	[O-][n+]1nc2c(-c3ccco3)cnn2c2cc(-c3ccsc3)ccc21
